Source: ChEMBL document CHEMBL1140207, “A small molecule inhibitor, 1,2,4,5-benzenetetraamine tetrahydrochloride, targeting the y397 site of focal adhesion kinase decreases tumor growth” (J Med Chem, 2008)
Calls of active or inactive are those of the source.

Assays:
[1] = system: BT-474; assay: Induction of apoptosis in human BT474 cells at 10 uM after 24 hrs by […] staining; type: functional
Summary of the method: (§1)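 BT474 cells treated 24 h at various doses; apoptotic nuclei scored by Hoechst staining; means ± SD of four independent experiments versus untreated cells.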

[2] = system: BT-474; assay: Induction of apoptosis in human BT474 cells at 20 uM after 24 hrs by […] staining; type: functional; summary of the method: as §1
[3] = system: BT-474; assay: Induction of apoptosis in human BT474 cells assessed as cleavage of 89 kDa PARP at 1 uM after 24 hrs by Western blotting; type: functional, cell-based
Summary of the method: (§2)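 BT474 cells treated at various doses; lysates immunoblotted with PARP antibody, scoring cleaved 89 kDa fragment.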

[4] = system: BT-474; assay: Induction of apoptosis in human BT474 cells assessed as presence of apoptotic nuclei at 20 uM after 24 hrs by […] staining; type: functional, cell-based; summary of the method: as §1
[5] = target: Focal adhesion kinase 1 (Homo sapiens) (UniProt Q05397); assay: Inhibition of FAK-Y397 phosphorylation in human BT474 cells at 100 uM by Western blotting; type: cell-based; settings: BT-474, TDE = time-dependent effect
Summary of the method: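 BT474 cells given 100 μM for 1–24 h; Y397-FAK and total FAK normalized to β-actin by densitometry, expressed relative to untreated; three independent experiments, mean ± SE.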

[6] = target: Focal adhesion kinase 1 (Homo sapiens) (UniProt Q05397); assay: Inhibition of total FAK phosphorylation in human BT474 cells at 100 uM by Western blotting; type: cell-based; settings: BT-474, TDE = time-dependent effect
Summary of the method: (§3)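 BT474 lysates immunoprecipitated with FAK antibody, blotted with phosphotyrosine antibody, then stripped and reprobed for FAK.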

[7] = system: BT-474; assay: Effect on human BT474 cell survival assessed as cell detachment at 10 uM after 24 hrs by hemocytometer; type: functional
Summary of the method: (§4)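 BT474 cells treated at a range of doses; detached cells counted on a hemacytometer; means ± standard errors of three independent experiments, versus untreated cells.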

[8] = system: BT-474; assay: Effect on human BT474 cell survival assessed as cell detachment at 50 uM after 24 hrs by hemocytometer; type: functional; summary of the method: as §4
[9] = system: BT-474; assay: Inhibition of human BT474 cells adhesion on collagen coated plates at 100 uM after 3 hrs by crystal violet staining
[10] = system: BT-474; assay: Induction of apoptosis in human BT474 cells at 50 to 100 uM after 24 hrs by […] staining; type: functional; summary of the method: as §1
[11] = system: BT-474; assay: Induction of apoptosis in human BT474 cells assessed as presence of apoptotic nuclei at 100 uM after 24 hrs by […] staining; type: functional, cell-based; summary of the method: as §1
[12] = system: BT-474; assay: Induction of apoptosis in human BT474 cells assessed as cleavage of 89 kDa PARP at 100 uM after 24 hrs by Western blotting; type: functional, cell-based; summary of the method: as §2
[13] = system: BT-474; assay: Induction of necrosis in non-apoptotic human BT474 cells after 24 hrs by propidium iodide staining based Zeiss fluorescent microscope; type: functional, cell-based
Summary of the method: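 BT474 cells treated at 10 and 100 μM, collected, stained 10 min with propidium iodide (10 μg/ml) for dead necrotic cells plus Hoechst (10 μg/ml) for nuclei; examined by fluorescence microscopy.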

[14] = system: BT-474; assay: Inhibition of tumor growth in human BT474 cells xenografted in mouse assessed as tumor volume at 30 mg/kg administered daily for 5 days per week measured after 23 days; type: functional, organism-based; parameters: dose 30 mg/kg
Summary of the method: (§5)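 BT474 cells injected subcutaneously into mice (5 per group); dosing at 30 mg/kg daily, 5 days per week, starting the day after injection; untreated mice as controls.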

[15] = system: Mus musculus; assay: Inhibition of tumor growth in human BT474 cells xenografted in mouse assessed as animal weight loss at 30 mg/kg administered daily for 5 days per week measured after 23 days; type: organism-based, BT-474; parameters: dose 30 mg/kg; settings: in vivo, 552 h
Summary of the method: (§6)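 BT474 breast cancer cells were injected subcutaneously into 5 mice. Dosing at 30 mg/kg started the day after injection and was given daily, 5 days per week. Five untreated mice served as controls.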

[16] = system: Mus musculus; assay: Inhibition of tumor growth in human BT474 cells xenografted in mouse assessed as animal death at 30 mg/kg administered daily for 5 days per week measured after 23 days; type: organism-based, BT-474; parameters: dose 30 mg/kg; settings: in vivo, 552 h; summary of the method: as §6
[17] = system: BT-474; assay: Inhibition of tumor growth in human BT474 cells xenografted in mouse assessed as reduction in tumor weight at 30 mg/kg administered daily for 5 days per week measured after 23 days; type: functional, organism-based; parameters: dose 30 mg/kg; summary of the method: as §5
[18] = target: Paxillin (Homo sapiens) (UniProt P49023); assay: Inhibition of paxillin phosphorylation in human BT474 cells at 100 uM after 24 hrs by Western blotting; type: cell-based; settings: BT-474
[19] = target: Platelet-derived growth factor receptor alpha (Homo sapiens) (UniProt P16234); assay: Inhibition of recombinant PDGFRa at 1 uM
Summary of the method: (§7)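 Commercial kinase profiling panel: recombinant enzymes (including FAK kinase domain 411-686 a.a.) tested with 1 μM compound, 10 μM ATP and kinase substrates; % inhibition versus untreated; mean ± SE of two independent experiments.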

[20] = system: BT-474; assay: Cytotoxicity against human BT474 cells assessed as decrease in cell viability at 100 uM after 24 hrs by MTT assay; type: functional, cell-based
Summary of the method: (§8)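 Cells given each compound at 100 μM for 24 h, then MTT viability assay; known FAK inhibitor 1a used as reference control.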

[21] = system: T47D; assay: Cytotoxicity against human T47D cells assessed as decrease in cell viability at 100 uM after 24 hrs by MTT assay; type: functional, cell-based; summary of the method: as §8
[22] = system: MCF7; assay: Cytotoxicity against human MCF7 cells assessed as decrease in cell viability at 100 uM after 24 hrs by MTT assay; type: functional, cell-based; summary of the method: as §8
[23] = system: HT-29; assay: Cytotoxicity against human HT-29 cells assessed as decrease in cell viability at 100 uM after 24 hrs by MTT assay; type: functional, cell-based
[24] = system: C8161; assay: Cytotoxicity against human C8161 cells assessed as decrease in cell viability at 100 uM after 24 hrs by MTT assay; type: functional, cell-based
Summary of the method: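 Cells from breast cancer and melanoma lines were exposed to compound for 24 h and viability was read by MTT assay. A reference FAK inhibitor served as the control.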

[25] = system: A549; assay: Cytotoxicity against human A549 cells assessed as decrease in cell viability at 100 uM after 24 hrs by MTT assay; type: functional, cell-based
[26] = system: BT-474; assay: Cytotoxicity against human BT474 cells assessed as decrease in cell viability after 24 hrs by MTT assay; type: functional, cell-based
Summary of the method: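 BT474 breast cancer cells exposed to a range of doses for 24 h; viability by MTT; mean of triplicate determinations ± SD versus untreated cells.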

[27] = target: Focal adhesion kinase 1 (Homo sapiens) (UniProt Q05397); assay: Inhibition of FAK-Y397 phosphorylation in human BT474 cells at 100 uM after 24 hrs by Western blotting; type: cell-based; settings: BT-474
Summary of the method: (§9)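 BT474 cells treated 100 μM for 24 h; Western blot with Y397-FAK and Y118-paxillin antibodies, total FAK, paxillin and β-actin as expression/loading references.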

[28] = target: Paxillin (Homo sapiens) (UniProt P49023); assay: Inhibition of paxillin-Y118 phosphorylation in human BT474 cells at 100 uM after 24 hrs by Western blotting; type: cell-based; settings: BT-474; summary of the method: as §9
[29] = target: Vascular endothelial growth factor receptor 3 (Homo sapiens) (UniProt P35916); assay: Inhibition of VEGFR3 phosphorylation in human BT474 cells at 100 uM after 24 hrs by Western blotting; type: cell-based; settings: BT-474
[30] = target: Proto-oncogene tyrosine-protein kinase Src (Homo sapiens) (UniProt P12931); assay: Inhibition of c-Src phosphorylation in human BT474 cells at 100 uM after 24 hrs by Western blotting; type: cell-based; settings: BT-474
[31] = target: Focal adhesion kinase 1 (Homo sapiens) (UniProt Q05397); assay: Inhibition of total FAK autophosphorylation in human BT474 cells at 100 uM after 24 hrs by Western blotting; type: cell-based; settings: BT-474; summary of the method: as §3
[32] = target: Focal adhesion kinase 1 (Homo sapiens) (UniProt Q05397); assay: Inhibition of FAK-Y397 phosphorylation in human BT474 cells after 24 hrs by Western blotting; type: cell-based; settings: BT-474
Summary of the method: (§10)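 BT474 cells treated at different doses; Western blot for Y397-FAK then total FAK, plus Y402-Pyk-2; β-actin for loading.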

[33] = target: Protein-tyrosine kinase 2-beta (Homo sapiens) (UniProt Q14289); assay: Inhibition of Pyk2-Y402 phosphorylation in human BT474 cells at 100 uM after 24 hrs by Western blotting; type: cell-based; settings: BT-474; summary of the method: as §10
[34] = target: Focal adhesion kinase 1 (Homo sapiens) (UniProt Q05397); assay: Inhibition of recombinant full length FAK autophosphorylation expressed in baculovirus by SDS-PAGE
Summary of the method: (§11)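 In vitro autophosphorylation: 0.1 μg purified recombinant FAK or Pyk-2 with γ-32P-ATP and varying inhibitor doses, 10 min at room temperature; three independent experiments.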

[35] = target: Protein-tyrosine kinase 2-beta (Homo sapiens) (UniProt Q14289); assay: Inhibition of recombinant full length Pyk2 autophosphorylation expressed in baculovirus by SDS-PAGE; summary of the method: as §11
[36] = target: Focal adhesion kinase 1 (Homo sapiens) (UniProt Q05397); assay: Inhibition of recombinant full length FAK-mediated GST-paxillin […] expressed in baculovirus by SDS-PAGE
Summary of the method: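 Purified recombinant FAK (0.1 μg) with GST-paxillin substrate, γ-32P-ATP and varying inhibitor doses, 10 min at room temperature.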

[37] = target: Focal adhesion kinase 1 (Homo sapiens) (UniProt Q05397); assay: Inhibition of recombinant FAK domain (411 to 686 amino acids) without N terminal domain containing Y397 site at 1 uM; summary of the method: as §7
[38] = target: Protein-tyrosine kinase 2-beta (Homo sapiens) (UniProt Q14289); assay: Inhibition of recombinant Pyk2 at 1 uM; summary of the method: as §7
[39] = target: RAF proto-oncogene serine/threonine-protein kinase (Homo sapiens) (UniProt P04049); assay: Inhibition of recombinant c-RAF at 1 uM; summary of the method: as §7
[40] = target: Proto-oncogene tyrosine-protein kinase Src (Homo sapiens) (UniProt P12931); assay: Inhibition of recombinant c-Src at 1 uM; summary of the method: as §7
[41] = target: Epidermal growth factor receptor (Homo sapiens) (UniProt P00533); assay: Inhibition of recombinant EGFR at 1 uM; summary of the method: as §7
[42] = target: Vascular endothelial growth factor receptor 3 (Homo sapiens) (UniProt P35916); assay: Inhibition of recombinant Flt4 at 1 uM; summary of the method: as §7
[43] = target: Insulin-like growth factor 1 receptor (Homo sapiens) (UniProt P08069); assay: Inhibition of recombinant IGF1R at 1 uM; summary of the method: as §7
[44] = target: Hepatocyte growth factor receptor (Homo sapiens) (UniProt P08581); assay: Inhibition of recombinant Met at 1 uM; summary of the method: as §7
[45] = target: PI3-kinase p110-delta/p85-alpha (Homo sapiens) (UniProt P27986+O00329); assay: Inhibition of recombinant PI3 kinase p110delta/p85-alpha subunit at 1 uM; summary of the method: as §7
[46] = system: BT-474; assay: Effect on human BT474 cell survival assessed as cell detachment after 24 hrs by hemocytometer; type: functional, cell-based; summary of the method: as §4
[47] = system: BT-474; assay: Effect on human BT474 cell survival assessed as cell detachment at 100 to 200 uM after 24 hrs by hemocytometer; type: functional; summary of the method: as §4
[48] = Effect on human MCF10A cell survival assessed as cell detachment at 100 uM after 24 hrs by hemocytometer; type: ADME, cell-based; settings: mcf-10a
Summary of the method: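 Normal breast MCF10A cells were treated with a range of compound doses. Detached cells were counted on a hemacytometer, and values are means ± standard errors of three independent experiments.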

[49] = system: BT-474; assay: Effect on human BT474 cell survival assessed as cell detachment at 100 uM after 24 hrs by hemocytometer; type: functional; summary of the method: as §4
[50] = system: BT-474; assay: Inhibition of human BT474 cells adhesion on collagen coated plates after 3 hrs by crystal violet staining
[51] = system: BT-474; assay: Induction of apoptosis in human BT474 cells assessed as cleavage of 89 kDa PARP after 24 hrs by Western blotting

Measured: Activity

Focal adhesion kinase 1 (Homo sapiens), sequence (Q05397 2-1052 limits assumed): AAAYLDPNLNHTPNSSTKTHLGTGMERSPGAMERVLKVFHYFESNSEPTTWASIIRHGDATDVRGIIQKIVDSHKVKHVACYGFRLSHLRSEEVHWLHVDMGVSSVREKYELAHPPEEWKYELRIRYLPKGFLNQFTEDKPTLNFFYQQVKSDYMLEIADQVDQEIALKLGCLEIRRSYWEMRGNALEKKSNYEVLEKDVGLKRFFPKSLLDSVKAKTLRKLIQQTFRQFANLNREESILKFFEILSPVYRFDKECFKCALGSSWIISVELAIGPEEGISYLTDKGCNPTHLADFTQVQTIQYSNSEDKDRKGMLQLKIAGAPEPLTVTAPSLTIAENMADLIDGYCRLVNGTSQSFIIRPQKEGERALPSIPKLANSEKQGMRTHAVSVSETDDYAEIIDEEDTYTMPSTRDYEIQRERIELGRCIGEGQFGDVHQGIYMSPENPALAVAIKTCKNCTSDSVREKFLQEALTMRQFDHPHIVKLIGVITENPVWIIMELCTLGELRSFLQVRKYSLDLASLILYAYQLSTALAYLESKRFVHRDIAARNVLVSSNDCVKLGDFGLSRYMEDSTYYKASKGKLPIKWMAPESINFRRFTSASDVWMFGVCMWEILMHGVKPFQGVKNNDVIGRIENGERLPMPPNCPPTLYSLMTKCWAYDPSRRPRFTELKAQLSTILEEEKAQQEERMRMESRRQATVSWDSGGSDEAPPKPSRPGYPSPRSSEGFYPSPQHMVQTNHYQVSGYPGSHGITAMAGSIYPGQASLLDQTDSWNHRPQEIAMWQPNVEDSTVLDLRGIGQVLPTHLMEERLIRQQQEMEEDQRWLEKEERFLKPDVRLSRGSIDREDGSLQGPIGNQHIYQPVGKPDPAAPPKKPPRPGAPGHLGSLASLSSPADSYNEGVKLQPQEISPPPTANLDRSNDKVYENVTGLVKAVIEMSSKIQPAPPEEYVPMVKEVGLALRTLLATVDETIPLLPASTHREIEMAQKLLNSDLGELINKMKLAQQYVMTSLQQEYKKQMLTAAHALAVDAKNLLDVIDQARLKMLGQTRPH
Protein-tyrosine kinase 2-beta (Homo sapiens), sequence (Q14289 whole entry, looked up): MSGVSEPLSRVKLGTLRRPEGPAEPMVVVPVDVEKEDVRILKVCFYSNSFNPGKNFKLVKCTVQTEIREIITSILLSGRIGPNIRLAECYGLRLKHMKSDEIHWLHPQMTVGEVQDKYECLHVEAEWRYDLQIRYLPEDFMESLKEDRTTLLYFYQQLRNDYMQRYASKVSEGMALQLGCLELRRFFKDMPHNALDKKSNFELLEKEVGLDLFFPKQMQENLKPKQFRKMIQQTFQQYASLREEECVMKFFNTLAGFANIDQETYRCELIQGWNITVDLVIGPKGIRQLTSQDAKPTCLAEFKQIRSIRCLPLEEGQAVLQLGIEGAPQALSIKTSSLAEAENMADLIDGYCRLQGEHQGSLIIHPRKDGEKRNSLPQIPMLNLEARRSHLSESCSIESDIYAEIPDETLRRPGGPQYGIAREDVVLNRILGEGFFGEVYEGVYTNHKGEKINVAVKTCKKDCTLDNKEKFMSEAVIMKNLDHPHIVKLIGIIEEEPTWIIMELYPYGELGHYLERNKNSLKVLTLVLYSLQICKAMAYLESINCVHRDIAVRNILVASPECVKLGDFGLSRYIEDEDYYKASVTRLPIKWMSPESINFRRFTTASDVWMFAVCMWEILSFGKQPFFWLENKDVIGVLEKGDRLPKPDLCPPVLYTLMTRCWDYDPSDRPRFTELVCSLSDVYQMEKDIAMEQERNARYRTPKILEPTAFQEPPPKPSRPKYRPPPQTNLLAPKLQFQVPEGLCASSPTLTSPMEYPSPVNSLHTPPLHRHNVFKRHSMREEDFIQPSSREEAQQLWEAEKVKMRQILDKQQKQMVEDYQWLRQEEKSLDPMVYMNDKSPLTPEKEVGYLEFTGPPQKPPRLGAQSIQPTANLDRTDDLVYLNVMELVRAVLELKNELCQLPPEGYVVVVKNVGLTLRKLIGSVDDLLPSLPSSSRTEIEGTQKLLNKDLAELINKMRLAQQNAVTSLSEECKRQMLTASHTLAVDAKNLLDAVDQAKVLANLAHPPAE
Vascular endothelial growth factor receptor 3 (Homo sapiens), sequence (P35916 whole entry): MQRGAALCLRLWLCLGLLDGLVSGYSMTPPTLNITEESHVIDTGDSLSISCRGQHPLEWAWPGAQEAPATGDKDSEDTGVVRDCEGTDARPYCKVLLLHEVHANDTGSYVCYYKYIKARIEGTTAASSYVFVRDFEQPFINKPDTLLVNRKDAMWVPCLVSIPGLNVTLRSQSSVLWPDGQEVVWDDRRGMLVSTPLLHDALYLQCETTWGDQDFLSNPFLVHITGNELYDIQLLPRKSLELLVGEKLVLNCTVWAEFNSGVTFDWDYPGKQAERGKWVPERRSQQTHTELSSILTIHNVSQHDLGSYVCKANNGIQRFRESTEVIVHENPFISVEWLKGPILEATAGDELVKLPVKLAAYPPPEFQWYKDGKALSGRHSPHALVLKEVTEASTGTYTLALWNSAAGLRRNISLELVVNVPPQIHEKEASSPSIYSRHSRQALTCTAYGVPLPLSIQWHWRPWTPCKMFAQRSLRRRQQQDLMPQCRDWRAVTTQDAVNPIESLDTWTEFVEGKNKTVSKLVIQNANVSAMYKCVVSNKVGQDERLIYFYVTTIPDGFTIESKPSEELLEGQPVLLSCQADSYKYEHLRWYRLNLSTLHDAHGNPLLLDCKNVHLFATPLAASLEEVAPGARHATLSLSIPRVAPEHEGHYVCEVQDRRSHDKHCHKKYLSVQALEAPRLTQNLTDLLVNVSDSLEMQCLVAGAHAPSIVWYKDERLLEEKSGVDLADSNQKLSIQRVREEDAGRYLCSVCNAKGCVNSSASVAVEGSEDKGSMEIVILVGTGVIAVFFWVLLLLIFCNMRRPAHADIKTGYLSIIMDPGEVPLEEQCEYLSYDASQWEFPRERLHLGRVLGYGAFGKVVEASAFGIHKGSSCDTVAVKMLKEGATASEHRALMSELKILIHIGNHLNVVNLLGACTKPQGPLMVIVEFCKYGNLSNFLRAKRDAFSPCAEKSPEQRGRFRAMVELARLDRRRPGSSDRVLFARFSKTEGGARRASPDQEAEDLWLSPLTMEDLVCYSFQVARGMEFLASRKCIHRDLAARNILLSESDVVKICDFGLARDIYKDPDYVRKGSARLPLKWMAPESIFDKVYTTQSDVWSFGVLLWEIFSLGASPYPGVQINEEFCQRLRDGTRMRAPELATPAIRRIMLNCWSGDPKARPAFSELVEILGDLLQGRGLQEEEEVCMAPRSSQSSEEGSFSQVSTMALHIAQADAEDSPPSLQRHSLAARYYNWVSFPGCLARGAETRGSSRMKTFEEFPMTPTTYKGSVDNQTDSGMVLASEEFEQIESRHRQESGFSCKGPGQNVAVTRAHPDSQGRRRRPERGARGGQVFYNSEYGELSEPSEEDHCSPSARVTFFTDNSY
Paxillin (Homo sapiens), sequence (P49023 whole entry): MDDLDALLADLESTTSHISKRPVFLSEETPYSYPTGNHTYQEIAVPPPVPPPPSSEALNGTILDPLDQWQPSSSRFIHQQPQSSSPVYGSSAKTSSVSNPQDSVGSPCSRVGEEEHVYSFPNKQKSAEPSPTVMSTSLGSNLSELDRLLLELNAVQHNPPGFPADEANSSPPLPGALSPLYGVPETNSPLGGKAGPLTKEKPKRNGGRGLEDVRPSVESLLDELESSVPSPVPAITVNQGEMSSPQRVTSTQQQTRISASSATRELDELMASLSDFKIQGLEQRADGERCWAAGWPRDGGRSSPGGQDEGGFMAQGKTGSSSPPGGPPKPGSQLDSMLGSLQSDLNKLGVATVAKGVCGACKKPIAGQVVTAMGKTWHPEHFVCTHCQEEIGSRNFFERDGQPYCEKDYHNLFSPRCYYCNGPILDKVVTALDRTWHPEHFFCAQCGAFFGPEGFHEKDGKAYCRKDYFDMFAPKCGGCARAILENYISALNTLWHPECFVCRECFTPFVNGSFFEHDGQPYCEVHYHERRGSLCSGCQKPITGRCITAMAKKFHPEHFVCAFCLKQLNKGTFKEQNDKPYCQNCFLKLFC
Proto-oncogene tyrosine-protein kinase Src (Homo sapiens), sequence (P12931 2-536 limits assumed): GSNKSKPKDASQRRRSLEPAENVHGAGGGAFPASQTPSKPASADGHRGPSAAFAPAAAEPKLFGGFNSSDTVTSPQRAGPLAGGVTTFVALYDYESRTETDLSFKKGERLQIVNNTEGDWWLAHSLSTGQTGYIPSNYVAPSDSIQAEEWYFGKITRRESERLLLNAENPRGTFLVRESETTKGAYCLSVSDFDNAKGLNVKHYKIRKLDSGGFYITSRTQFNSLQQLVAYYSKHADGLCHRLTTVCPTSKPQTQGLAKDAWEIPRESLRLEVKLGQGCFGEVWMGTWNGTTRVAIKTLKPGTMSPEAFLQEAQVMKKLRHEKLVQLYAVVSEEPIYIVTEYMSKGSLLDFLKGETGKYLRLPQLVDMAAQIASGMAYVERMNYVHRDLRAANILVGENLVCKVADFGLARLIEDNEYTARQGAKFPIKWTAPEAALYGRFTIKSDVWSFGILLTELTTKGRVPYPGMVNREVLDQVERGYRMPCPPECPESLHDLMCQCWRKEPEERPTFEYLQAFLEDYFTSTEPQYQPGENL

CNC(=O)c1ccccc1Nc1nc(Nc2ccc(N3CCOCC3)cc2OC)ncc1Cl
35%: [1]
30%: [7]
>80%: [8]
active: [3] | [4] | [5] tde | [6] tde | [9]
69%: [2]

Cl.Nc1cc(N)c(N)cc1N
64%: [47] | [49]
8%: [7]
active: [13] Dose-dependent effect | [14] | [17] | [18] | [20] | [21] | [22] | [23] | [24] | [25] | [26] Dose-dependent effect | [27] | [28] | [31] | [32] Dose-dependent effect | [5] tde | [34] Dose-dependent effect | [36] Dose-dependent effect | [46] Dose-dependent effect | [50] Dose-dependent effect | [51] | [9]
inactive: [11] | [3] | [12] | [19] | [29] | [30] | [33] | [35] | [37] | [38] | [39] | [40] | [41] | [42] | [43] | [44] | [45]
38%: [8]
<5%: [10]
Non-toxic: [15] | [16]
15%: [48]
